ChEMBL document CHEMBL1649574, “Prevalence and characterization of heterogeneous vancomycin-intermediate Staphylococcus aureus isolates from 14 cities in China” (2009)
Values after ≈ are worked out from the molar mass of the structure shown.

Key:
Format in all cases: functional
[1] = test system: Staphylococcus aureus; assay: Antimicrobial activity against SCCmec type II vancomycin-intermediate Staphylococcus aureus isolate 4sy32 by agar dilution method
How it was run: (§1)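 Agar-dilution MICs were measured on a subset of 200 blood MRSA isolates from China. Agents: oxacillin, rifampin, gentamicin, levofloxacin, erythromycin, vancomycin, teicoplanin, tigecycline, ceftobiprole and linezolid. Phenotype came from the PAP-AUC ratio of each isolate to S. aureus Mu3 (VSSA <0.9; hVISA 0.9 to 1.3; VISA ≥1.3), read on BHI agar with 0 to 8.0 mg/liter vancomycin after 48 h at 35°C.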

[2] = test system: Staphylococcus aureus; assay: Antimicrobial activity against SCCmec type II vancomycin-intermediate Staphylococcus aureus isolate 4sy39 by agar dilution method; how it was run: as §1
[3] = test system: Staphylococcus aureus; assay: Antimicrobial activity against heterogeneous vancomycin-intermediate Staphylococcus aureus by agar dilution method; how it was run: as §1
[4] = test system: Staphylococcus aureus; assay: Antimicrobial activity against vancomycin-intermediate Staphylococcus aureus by agar dilution method; how it was run: as §1
[5] = test system: Staphylococcus aureus; assay: Antimicrobial activity against heterogeneous vancomycin-intermediate Staphylococcus aureus assessed as intermediate isolates by agar dilution method
How it was run: (§2)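 MICs by agar dilution for all 200 MRSA blood isolates (oxacillin, rifampin, gentamicin, levofloxacin, erythromycin, vancomycin, teicoplanin, tigecycline, ceftobiprole, linezolid). Isolates were grouped by PAP-AUC ratio against S. aureus Mu3: below 0.9 VSSA, 0.9 to 1.3 hVISA, 1.3 or more VISA.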

[6] = test system: Staphylococcus aureus; assay: Antimicrobial activity against heterogeneous vancomycin-intermediate Staphylococcus aureus assessed as susceptible isolates by agar dilution method; how it was run: as §2
[7] = test system: Staphylococcus aureus; assay: Antimicrobial activity against heterogeneous vancomycin-intermediate Staphylococcus aureus assessed as growth inhibition at 0.25 times MIC; set-up: scale not given: the % may be the effect or the level left
[8] = test system: Staphylococcus aureus; assay: Antimicrobial activity against heterogeneous vancomycin-intermediate Staphylococcus aureus assessed as growth inhibition at 0.125 times MIC; set-up: scale not given: the % may be the effect or the level left
[9] = test system: Staphylococcus aureus; assay: Antimicrobial activity against vancomycin-susceptible Staphylococcus aureus by agar dilution method; how it was run: as §1
[10] = test system: Staphylococcus aureus; assay: Antimicrobial activity against heterogeneous vancomycin-susceptible Staphylococcus aureus assessed as intermediate isolates by agar dilution method
[11] = test system: Staphylococcus aureus; assay: Antimicrobial activity against heterogeneous vancomycin-susceptible Staphylococcus aureus assessed as susceptible isolates by agar dilution method; how it was run: as §2
[12] = test system: Staphylococcus aureus; assay: Antimicrobial activity against heterogeneous vancomycin-intermediate Staphylococcus aureus assessed as growth inhibition at 0.5 times MIC; set-up: scale not given: the % may be the effect or the level left
[13] = test system: Staphylococcus aureus; assay: Antimicrobial activity against heterogeneous vancomycin-intermediate Staphylococcus aureus assessed as growth inhibition at MIC; set-up: scale not given: the % may be the effect or the level left
[14] = test system: Staphylococcus aureus; assay: Antimicrobial activity against heterogeneous vancomycin-intermediate Staphylococcus aureus assessed as growth inhibition at 2 times MIC; set-up: scale not given: the % may be the effect or the level left
[15] = test system: Staphylococcus aureus; assay: Antimicrobial activity against heterogeneous vancomycin-intermediate Staphylococcus aureus assessed as growth inhibition at 4 times MIC; set-up: scale not given: the % may be the effect or the level left
[16] = test system: Staphylococcus aureus; assay: Antimicrobial activity against heterogeneous vancomycin-intermediate Staphylococcus aureus assessed as growth inhibition at 16 times MIC; set-up: scale not given: the % may be the effect or the level left
[17] = test system: Staphylococcus aureus; assay: Antimicrobial activity against vancomycin-susceptible Staphylococcus aureus assessed as growth inhibition at 0.125 times MIC; set-up: scale not given: the % may be the effect or the level left
[18] = test system: Staphylococcus aureus; assay: Antimicrobial activity against vancomycin-susceptible Staphylococcus aureus assessed as growth inhibition at 0.25 times MIC; set-up: scale not given: the % may be the effect or the level left
[19] = test system: Staphylococcus aureus; assay: Antimicrobial activity against vancomycin-susceptible Staphylococcus aureus assessed as growth inhibition at 0.5 times MIC; set-up: scale not given: the % may be the effect or the level left
[20] = test system: Staphylococcus aureus; assay: Antimicrobial activity against vancomycin-susceptible Staphylococcus aureus assessed as growth inhibition at MIC; set-up: scale not given: the % may be the effect or the level left
[21] = test system: Staphylococcus aureus; assay: Antimicrobial activity against vancomycin-susceptible Staphylococcus aureus assessed as growth inhibition at 2 times MIC; set-up: scale not given: the % may be the effect or the level left
[22] = test system: Staphylococcus aureus; assay: Antimicrobial activity against vancomycin-susceptible Staphylococcus aureus assessed as growth inhibition at 4 times MIC; set-up: scale not given: the % may be the effect or the level left
[23] = test system: Staphylococcus aureus; assay: Antimicrobial activity against vancomycin-susceptible Staphylococcus aureus assessed as growth inhibition at 16 times MIC; set-up: scale not given: the % may be the effect or the level left
[24] = test system: Staphylococcus aureus; assay: Antimicrobial activity against SCCmec type III vancomycin-intermediate Staphylococcus aureus isolate 5zjsau3 by agar dilution method; how it was run: as §1
[25] = test system: Staphylococcus aureus; assay: Antimicrobial activity against SCCmec type II vancomycin-intermediate Staphylococcus aureus isolate sh06024 by agar dilution method; how it was run: as §1
[26] = test system: Staphylococcus aureus; assay: Antimicrobial activity against SCCmec type III vancomycin-intermediate Staphylococcus aureus isolate gz06040 by agar dilution method; how it was run: as §1
[27] = test system: Staphylococcus aureus; assay: Antimicrobial activity against SCCmec type III vancomycin-intermediate Staphylococcus aureus isolate gz06051 by agar dilution method; how it was run: as §1
[28] = test system: Staphylococcus aureus; assay: Antimicrobial activity against SCCmec type II vancomycin-intermediate Staphylococcus aureus isolate 6zjsau7 by agar dilution method; how it was run: as §1
[29] = test system: Staphylococcus aureus; assay: Antimicrobial activity against SCCmec type III vancomycin-intermediate Staphylococcus aureus isolate bd4768 by agar dilution method; how it was run: as §1
[30] = test system: Staphylococcus aureus; assay: Antimicrobial activity against SCCmec type II vancomycin-intermediate Staphylococcus aureus isolate b2k4781 by agar dilution method; how it was run: as §1
[31] = test system: Staphylococcus aureus; assay: Antimicrobial activity against SCCmec type III vancomycin-intermediate Staphylococcus aureus isolate b3k2345 by agar dilution method; how it was run: as §1
[32] = test system: Staphylococcus aureus; assay: Antimicrobial activity against SCCmec type III vancomycin-intermediate Staphylococcus aureus isolate b2k3421 by agar dilution method; how it was run: as §1
[33] = test system: Staphylococcus aureus; assay: Antimicrobial activity against SCCmec type III vancomycin-intermediate Staphylococcus aureus isolate b3k5923 by agar dilution method; how it was run: as §1
[34] = test system: Staphylococcus aureus; assay: Antimicrobial activity against SCCmec type III vancomycin-intermediate Staphylococcus aureus isolate b4k6307 by agar dilution method; how it was run: as §1
[35] = test system: Staphylococcus aureus; assay: Antimicrobial activity against SCCmec type III vancomycin-intermediate Staphylococcus aureus isolate b5k3529 by agar dilution method; how it was run: as §1
[36] = test system: Staphylococcus aureus; assay: Antimicrobial activity against SCCmec type III vancomycin-intermediate Staphylococcus aureus isolate b5k3578 by agar dilution method; how it was run: as §1
[37] = test system: Staphylococcus aureus; assay: Antimicrobial activity against SCCmec type III vancomycin-intermediate Staphylococcus aureus isolate b6k1642 by agar dilution method; how it was run: as §1
[38] = test system: Staphylococcus aureus; assay: Antimicrobial activity against SCCmec type III vancomycin-intermediate Staphylococcus aureus isolate b6k7974 by agar dilution method; how it was run: as §1
[39] = test system: Staphylococcus aureus; assay: Antimicrobial activity against SCCmec type IV vancomycin-intermediate Staphylococcus aureus isolate 06b41 by agar dilution method; how it was run: as §1
[40] = test system: Staphylococcus aureus; assay: Antimicrobial activity against SCCmec type III vancomycin-intermediate Staphylococcus aureus isolate 13b16 by agar dilution method; how it was run: as §1
[41] = test system: Staphylococcus aureus; assay: Antimicrobial activity against SCCmec type III vancomycin-intermediate Staphylococcus aureus isolate 11b091 by agar dilution method; how it was run: as §1
[42] = test system: Staphylococcus aureus; assay: Antimicrobial activity against SCCmec type II vancomycin-intermediate Staphylococcus aureus isolate 07b63 by agar dilution method; how it was run: as §1
[43] = test system: Staphylococcus aureus; assay: Antimicrobial activity against SCCmec type III vancomycin-intermediate Staphylococcus aureus isolate 15b52 by agar dilution method; how it was run: as §1
[44] = test system: Staphylococcus aureus; assay: Antimicrobial activity against SCCmec type III vancomycin-intermediate Staphylococcus aureus isolate zj07028 by agar dilution method; how it was run: as §1
[45] = test system: Staphylococcus aureus; assay: Antimicrobial activity against SCCmec type III vancomycin-intermediate Staphylococcus aureus isolate sh07043 by agar dilution method; how it was run: as §1
[46] = test system: Staphylococcus aureus; assay: Antimicrobial activity against SCCmec type III vancomycin-intermediate Staphylococcus aureus isolate xa07029 by agar dilution method; how it was run: as §1
[47] = test system: Staphylococcus aureus; assay: Antimicrobial activity against SCCmec type III vancomycin-intermediate Staphylococcus aureus isolate gz07030 by agar dilution method; how it was run: as §1
[48] = test system: Staphylococcus aureus; assay: Antimicrobial activity against SCCmec type III vancomycin-intermediate Staphylococcus aureus isolate gs07022 by agar dilution method; how it was run: as §1

SMILES: Nc1nc(/C(=N/O)C(=O)N[C@@H]2C(=O)N3C(C(=O)O)=C(/C=C4\CCN([C@@H]5CCNC5)C4=O)CS[C@H]23)ns1 [CEFTOBIPROLE]
- MIC [1]: 0.5 µg/mL (≈ 0.935 µM)
- MIC [2]: 0.5 µg/mL (≈ 0.935 µM)
- MIC50 [3]: 2 µg/mL (≈ 3.74 µM)
- MIC90 [3]: 2 µg/mL (≈ 3.74 µM)
- MIC [4]: 0.5 µg/mL (≈ 0.935 µM)
- Activity [5]: 0%
- Activity [6]: 100%
- Activity [7]: 0%
- Activity [8]: 0%
- MIC50 [9]: 2 µg/mL (≈ 3.74 µM)
- MIC90 [9]: 2 µg/mL (≈ 3.74 µM)
- Activity [10]: 0%
- Activity [11]: 100%
- Activity [12]: 11.1%
- Activity [13]: 33.3%
- Activity [14]: 96.3%
- Activity [15]: 100%
- Activity [16]: 100%
- Activity [17]: 0%
- Activity [18]: 2.31%
- Activity [19]: 4.62%
- Activity [20]: 27.2%
- Activity [21]: 100%
- Activity [22]: 100%
- Activity [23]: 100%
- MIC [24]: 0.5 µg/mL (≈ 0.935 µM)
- MIC [25]: 2 µg/mL (≈ 3.74 µM)
- MIC [26]: 1 µg/mL (≈ 1.87 µM)
- MIC [27]: 2 µg/mL (≈ 3.74 µM)
- MIC [28]: 4 µg/mL (≈ 7.48 µM)
- MIC [29]: 2 µg/mL (≈ 3.74 µM)
- MIC [30]: 2 µg/mL (≈ 3.74 µM)
- MIC [31]: 2 µg/mL (≈ 3.74 µM)
- MIC [32]: 2 µg/mL (≈ 3.74 µM)
- MIC [33]: 2 µg/mL (≈ 3.74 µM)
- MIC [34]: 1 µg/mL (≈ 1.87 µM)
- MIC [35]: 2 µg/mL (≈ 3.74 µM)
- MIC [36]: 2 µg/mL (≈ 3.74 µM)
- MIC [37]: 2 µg/mL (≈ 3.74 µM)
- MIC [38]: 2 µg/mL (≈ 3.74 µM)
- MIC [39]: 1 µg/mL (≈ 1.87 µM)
- MIC [40]: 1 µg/mL (≈ 1.87 µM)
- MIC [41]: 2 µg/mL (≈ 3.74 µM)
- MIC [42]: 1 µg/mL (≈ 1.87 µM)
- MIC [43]: 2 µg/mL (≈ 3.74 µM)
- MIC [44]: 2 µg/mL (≈ 3.74 µM)
- MIC [45]: 2 µg/mL (≈ 3.74 µM)
- MIC [46]: 2 µg/mL (≈ 3.74 µM)
- MIC [47]: 2 µg/mL (≈ 3.74 µM)
- MIC [48]: 1 µg/mL (≈ 1.87 µM)
